According to ChEMBL document CHEMBL3351585, “Design, synthesis and biological evaluation of novel peptides with anti-cancer and drug resistance-reversing activities” (Eur J Med Chem, 2015):
Blank lines part the entries; values can stand above or below the compound they belong to. Calls of active or inactive are those of the source. The rule behind the calls is not given here.

Experiments:
[1] = Increase in adriamycin uptake in human MCF7/ADR cells at 10 uM after 2.5 hrs by fluorescence spectrophotometry; format: ADME, cell-based; settings: nci/adr-res
Method in brief: (§1)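 2 × 10^5 MCF-7/ADM or K562/ADM cells were co-incubated 2.5 h with ADM plus peptide, or with verapamil as comparator. After washing in cold PBS, cells were lysed in 0.75 M HCl/0.2% Triton X-100 in isopropanol. Lysate ADM fluorescence was measured by spectrofluorometry at ex 460/em 610 nm.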

NCI/ADR-RES [2] = test: Potentiation of adriamycin-induced cytotoxicity against human MCF7/ADR cells at 10 uM after 48 hrs by MTT assay; format: functional, cell-based
Method in brief: (§2)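 ADM-resistant MCF-7/ADM or K562/ADM cells, grown in RPMI1640 with 10% FBS at 37 °C and 5% CO2, were seeded at 1 × 10^4 per well and held 24 h. Fixed peptide was added, followed by graded ADM concentrations, for 48 h. MTT was then given for 4 h at 37 °C, formazan dissolved in DMSO and absorbance read at 570 nm. Verapamil served as positive control.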

[3] = Increase in adriamycin uptake in human K562/ADR cells at 10 uM after 2.5 hrs by fluorescence spectrophotometry; format: ADME, cell-based; method in brief: as §1
K562/Adr [4] = test: Potentiation of adriamycin-induced cytotoxicity against human K562/ADR cells at 10 uM after 48 hrs by MTT assay; format: functional, cell-based; method in brief: as §2
[5] = Increase in adriamycin uptake in human K562/ADR cells at 10 uM after 2.5 hrs by fluorescence microscopy; format: ADME, cell-based
Method in brief: (§3)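 2 × 10^5 MCF-7/ADM or K562/ADM cells were co-incubated 2.5 h with ADM plus peptide, or with verapamil as comparator. Cells were washed with cold PBS and ADM fluorescence was imaged by fluorescence microscopy.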

[6] = Increase in adriamycin uptake in human MCF7/ADR cells at 10 uM after 2.5 hrs by fluorescence microscopy; format: ADME, cell-based; settings: nci/adr-res; method in brief: as §3
MCF7 [7] = test: Induction of cytochrome c release in extracellular region of human MCF7 cells at 8 uM incubated for 2 hrs by ELISA method (reference value: 15.7 +/- 0.77 ng); format: functional
[8] = Cytotoxicity against human GES-1 cells after 48 hrs by MTT assay; format: cell-based; settings: GES1, 48 h
Method in brief: (§4)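 Cells grown in RPMI1640 with 10% heat-inactivated FBS and 1% penicillin-streptomycin at 37 °C, 5% CO2. Log-phase cells were seeded at 5 × 10^3/well 24 h before treatment, exposed to a range of peptide concentrations for 48 h, then given MTT for 4 h. Formazan was dissolved in DMSO and A490 read. Survival was computed relative to untreated wells, and IC50 taken from the survival curve.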

[9] = Anticancer activity against human MCF7/ADR cells after 48 hrs by MTT assay; format: functional, cell-based; settings: NCI/ADR-RES; method in brief: as §4
K562 = test: Anticancer activity against human K562 cells after 48 hrs by MTT assay; format: functional, cell-based; settings: K562, 48 h; method in brief: as §4
MCF7 [10] = test: Anticancer activity against human MCF7 cells after 48 hrs by MTT assay; format: functional, cell-based; settings: MCF7, 48 h; method in brief: as §4
MCF7 [11] = test: Induction of mitochondrial membrane potential depolarization in human MCF7 cells at 8 uM incubated for 2 hrs by JC1 staining; format: functional, cell-based
Method in brief: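 MCF-7 cells plated at 1 × 10^5 per well, grown 24 h, then exposed to peptide for 2 h. Mitochondrial membrane potential was assessed with a JC-1 mitochondrial membrane potential kit. Green (monomer) and red (J-aggregate) fluorescence were imaged, with merged orange taken as normal potential.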

MCF7 [12] = test: Induction of cytochrome c release in human MCF7 cells at 8 uM incubated for 2 hrs by ELISA method (reference value: 364.2 +/- 20.5 ng); format: functional
MCF7 [13] = test: Antimigratory activity in human MCF7 cells assessed as inhibition of cell migration at 1 uM incubated for 48 hrs by transwell migration assay; format: functional, cell-based
Method in brief: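 Transwell chambers with a porous membrane separating upper and lower compartments. 4 × 10^4 MCF-7 cells were placed in the upper chamber in peptide-containing medium and incubated 48 h. Cells that reached the lower membrane surface were counted.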

MCF7 [14] = test: Antimigratory activity in human MCF7 cells assessed as inhibition of cell migration at 1 uM incubated for 48 hrs by wound healing assay; format: functional, cell-based
Method in brief: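 MCF-7 cells were seeded at 2 × 10^5/well and grown 24 h to 90% confluence. A cell-free gap was scratched, and cells migrated in serum-free medium with peptide for 48 h. Wound closure was photographed at 0 h and 48 h.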

[15] = Toxicity in rabbit erythrocytes assessed as induction of hemolysis at 160 uM incubated for 1 hr by microplate reader assay; format: cell-based, Oryctolagus cuniculus; settings: erythrocyte
Method in brief: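 Rabbit red blood cells in PBS were mixed 1:1 by volume with peptide solution and incubated 1 h at 37 °C, then spun at 1000 g for 5 min. Hemoglobin in the supernatant was read at 540 nm. PBS defined 0% hemolysis and 0.1% Triton X-100 defined 100%.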

MCF7 [16] = test: Induction of cytochrome c release in mitochondria of human MCF7 cells at 8 uM incubated for 2 hrs by ELISA method (reference value: 347.8 +/- 14.5 ng); format: functional
[17] = Retention time of the compound by UPLC method; format: physicochemical
[18] = Increase in adriamycin uptake in human MCF7/ADR cells at 1 uM after 2.5 hrs by fluorescence microscopy; format: ADME, cell-based; settings: nci/adr-res; method in brief: as §3
[19] = Increase in adriamycin uptake in human K562/ADR cells at 1 uM after 2.5 hrs by fluorescence spectrophotometry; format: ADME, cell-based; method in brief: as §1
[20] = Increase in adriamycin uptake in human K562/ADR cells at 1 uM after 2.5 hrs by fluorescence microscopy; format: ADME, cell-based; method in brief: as §3
[21] = Increase in adriamycin uptake in human MCF7/ADR cells at 1 uM after 2.5 hrs by fluorescence spectrophotometry; format: ADME, cell-based; settings: nci/adr-res; method in brief: as §1
[22] = Drug uptake in cytosol of human MCF7 cells at 8 uM incubated for 5 mins or 30 mins by fluorescein isothiocyanate labeling based fluorescence microscopy; format: ADME, cell-based
Method in brief: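 MCF-7 cells were plated at 1 × 10^5/well and grown 24 h, then exposed to FITC-labeled peptides for 5 min or 30 min. Cells were washed three times with cold PBS, and intracellular fluorescence was imaged by fluorescence microscopy.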

MCF7 [23] = test: Induction of cytochrome c release in cytoplasm of human MCF7 cells at 8 uM incubated for 2 hrs by ELISA method (reference value: 44.1 +/- 2.7 ng); format: functional
NCI/ADR-RES [24] = test: Potentiation of adriamycin-induced cytotoxicity against human MCF7/ADR cells at 1 uM after 48 hrs by MTT assay; format: functional, cell-based; method in brief: as §2
[25] = Anticancer activity against human K562/ADR cells after 48 hrs by MTT assay; format: functional, cell-based; method in brief: as §4
MCF7 [26] = test: Induction of cell membrane alteration in human MCF7 cells at 8 uM incubated for 30 mins by acridine orange/ethidium bromide double staining method; format: functional, cell-based
Method in brief: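 MCF-7 cells were plated at 1 × 10^5/well and grown 24 h, then given peptide for 30 min. Cells were washed twice with PBS and stained 10 min in the dark with cold PBS containing acridine orange and ethidium bromide. Excess dye was washed off, then cells were imaged by fluorescence microscopy. Red EB staining marks membrane-compromised cells.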

K562/Adr [27] = test: Potentiation of adriamycin-induced cytotoxicity against human K562/ADR cells at 1 uM after 48 hrs by MTT assay; format: functional, cell-based; method in brief: as §2
MCF7 [28] = test: Induction of cell membrane morphology changes in human MCF7 cells at 8 uM incubated for 30 mins by scanning electron microscopy; format: functional, cell-based
Method in brief: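 MCF-7 cells were grown 24 h on coverslips at 1 × 10^5/well and exposed to peptide for 30 min. Cells were gently PBS-washed, fixed in 2.5% glutaraldehyde, and examined by scanning electron microscopy.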

Activity [1]: Active | Activity [3]: Active | Activity [5]: Active | Activity [6]: Active
Compound: COc1ccc(CCN(C)CCCC(C#N)(c2ccc(OC)c(OC)c2)C(C)C)cc1OC (centres undefined) [VERAPAMIL]
Activity (NCI/ADR-RES [2]): Active | Activity (K562/Adr [4]): Active

IC50 (K562): 5.5 µM | IC50 (MCF7 [10]): 8.3 µM | Retention_time [17]: 3.22 min | Activity [18]: Active | Activity [19]: Active | Activity [20]: Active | Activity [21]: Active | Drug uptake [22]: Active
Compound: H-VKRFKKFFRKLKKKV-NH2
Activity (MCF7 [7]): 15 ng | IC50 [8]: 123 µM | IC50 [9]: 8.6 µM | Activity (MCF7 [11]): Active | Activity (MCF7 [12]): 359.1 ng | inhibition (MCF7 [13]): Active | inhibition (MCF7 [14]): Active | Activity [15]: Non-toxic | Activity (MCF7 [16]): 303.2 ng | Activity (MCF7 [23]): 59.6 ng | Activity (NCI/ADR-RES [24]): Active | IC50 [25]: 5.5 µM | Activity (MCF7 [26]): Active | Activity (K562/Adr [27]): Active | Activity (MCF7 [28]): Active
